A selection: hits, their analogues and other compounds. The true share with any hit is near 0.74%.
RGS7-Gao reg = RGS7-Galphao binding modulators, primary screen, biochemical, multiplexed bead flow cytometry. Guanine nucleotide-binding protein G(o) subunit alpha (Homo sapiens), P09471. actives lie on both sides. binding response (% of control), % at 10 µM. hit rate 0.35% among 220,000. AID 1439, 2008; in the data active means binding response below about 49% or above about 150%; inconclusive means no clear call, values can overlap the other calls; inactive means in between;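 further: fluorescent Galphao held in activated GDP-AlF4 state binding bead-coupled RGS7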
Target sequence (P09471 whole entry, looked up): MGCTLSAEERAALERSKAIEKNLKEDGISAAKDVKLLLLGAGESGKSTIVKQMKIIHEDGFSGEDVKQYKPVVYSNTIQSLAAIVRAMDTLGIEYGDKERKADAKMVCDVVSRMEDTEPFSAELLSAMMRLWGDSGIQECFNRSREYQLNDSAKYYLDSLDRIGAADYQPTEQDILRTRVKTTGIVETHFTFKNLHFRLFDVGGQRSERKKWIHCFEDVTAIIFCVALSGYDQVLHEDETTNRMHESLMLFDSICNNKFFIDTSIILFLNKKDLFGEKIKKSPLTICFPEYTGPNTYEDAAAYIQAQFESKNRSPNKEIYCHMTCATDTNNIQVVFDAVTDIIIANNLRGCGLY
Biofilm kill mix = clotrimazole potentiators killing C. albicans biofilm, primary screen, 4-compound mixtures; C. albicans biofilm persisters + clotrimazole, fluorescence viability; primary screen in compound mixtures of four per well; inhibition, % at 7.6 µM; hit rate 0.02% among 120,000; AID 1242, 2008;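 active means inhibition above 30.3% in the primary screen of four-compound pools, then above 30% when the compound was retested; inconclusive means passed the primary limit but could not be retested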;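 further: compounds exposed to preformed 24 h biofilms for 48 h; 0% = untreated biofilm control and 100% = clotrimazole plus chlorhexidine kill blank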
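System: C. albicans CAF4-2 wild-type biofilms; Medium: RPMI/MOPS medium, pH 7.0; Reagent: Clotrimazole, 50 µg/mL; Times: biofilm formation 24 h, compound exposure 48 h, 37 °C; Detection: 2-h Alamar Blue fluorescence, 535/590 nm excitation/emission; Evaluation: percent inhibition of biofilm viability.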
RGS8-Gao reg = RGS8-Galphao binding modulators, primary screen, biochemical, multiplexed bead flow cytometry. Guanine nucleotide-binding protein G(o) subunit alpha (Homo sapiens), P09471. actives lie on both sides. response (percent of control binding), % at 10 µM. hit rate 0.34% among 220,000. AID 1423, 2008; in the data active means response below about 60% or above about 140%; inactive means in between;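 further: Galphao activated as the GDP aluminium fluoride complex binding bead-coupled RGS8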
RGS4-Gao reg = modulators of RGS4 binding to Galphao, primary screen, biochemical, multiplexed bead flow cytometry; Guanine nucleotide-binding protein G(o) subunit alpha (Homo sapiens), P09471; actives lie on both sides; binding response (% of control), % at 10 µM; hit rate 0.33% among 220,000; AID 1415, 2008; in the data active means binding response below about 49% or above about 150%; inactive means in between;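 further: fluorescent Galphao activated with aluminum fluoride binding bead-coupled RGS4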
RGS16-Gao HTS = modulators of RGS16 binding to Galphao, primary screen, biochemical, human proteins, multiplexed bead flow cytometry | Regulator of G-protein signaling 16 (Homo sapiens) + Guanine nucleotide-binding protein … | bead-based flow cytometry RGS16-Galphao binding, fluorescence; actives lie on both sides | binding response (% of control), % at 10 µM | hit rate 0.38% among 220,000;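 further: Galphao activated by GDP with aluminum fluoride before binding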
Target sequence (O15492 whole entry, looked up): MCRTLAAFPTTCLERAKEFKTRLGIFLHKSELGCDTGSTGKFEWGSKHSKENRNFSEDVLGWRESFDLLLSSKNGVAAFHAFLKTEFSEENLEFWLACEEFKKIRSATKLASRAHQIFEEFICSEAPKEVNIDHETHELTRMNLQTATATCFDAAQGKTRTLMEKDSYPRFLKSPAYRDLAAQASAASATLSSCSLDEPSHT
Target sequence (P09471 whole entry, looked up): as the sequence (P09471 whole entry, looked up) above
RGS-Gao = modulators of RGS–Galpha-o binding, primary screen, biochemical, multiplexed beads, flow cytometry, RGS4/7/8/16/19 | RGS4–Galpha-o binding response, % at 10 µM | multiplexed bead flow cytometry | hit rate 99% among 1,600 | AID 1504, 2009 | shares compounds with RGS16-Gao HTS;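 further: fluorescently labeled Galpha-o bound to GDP with aluminium fluoride binding biotinylated RGS beads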
Biotin-avidin = disruption of biotin probe capture by avidin, counter-screen for RGS protein interaction modulators, biochemical, flow cytometry, bead-based; shares compounds with RGS16-Gao HTS; streptavidin beads, fluorescein-biotin binding; inhibition, % at 10 µM; 1,700 tested, under 10 active; AID 1783, 2009;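 active means inhibition above 50%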;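 further: median green fluorescence of gated singlet beads compared with DMSO control wells; 0% = DMSO wells and 100% = complete loss of bead fluorescence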
RGS8-Gao confirm = RGS8-Galphao binding modulators, confirmation, biochemical, multiplexed bead flow cytometry, single concentration. hit rate 3% among 1,700. shares compounds with RGS16-Gao HTS. binding response (% of control), % at 10 µM. bead-based flow cytometry RGS8-Galphao binding, fluorescence; actives lie on both sides; in the data active means binding response below about 72% or above about 130%; inactive means in between;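 further: Galphao activated as GDP AlF4 complex before binding bead RGS8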
RGS7-Gao single = RGS7-Galphao binding modulators, confirmation, biochemical, multiplexed bead flow cytometry, single concentration; hit rate 7.8% among 1,700; AID 1837, 2009; response (percent of control binding), % at 10 µM; shares compounds with RGS16-Gao HTS; bead-based flow cytometry RGS7-Galphao binding; actives lie on both sides; in the data active means response below about 75% or above about 130%; inactive means in between;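 further: fluorescent Galphao activated with GDP and aluminum fluoride binding bead-coupled RGS7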
RGS16-Gao conf = modulators of RGS16-Galphao protein binding, confirmation, biochemical, single concentration, multiplexed bead flow cytometry. shares compounds with RGS16-Gao HTS. bead-based flow cytometry; actives lie on both sides. response (% of control binding), % at 10 µM. hit rate 4% among 1,700; in the data active means response below about 74% or above about 130%; inactive means in between;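 further: Galphao activated as the GDP aluminium fluoride complex binding bead-coupled RGS16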
RGS4-Gao single = modulators of RGS4-Galphao protein binding, confirmation, biochemical, single concentration, multiplexed bead flow cytometry; shares compounds with RGS16-Gao HTS; actives lie on both sides; binding response (% of control), % at 10 µM; hit rate 4% among 1,700; AID 1840, 2009; in the data active means binding response below about 74% or above about 130%; inactive means in between
RGS19-Gao conf = regulators of RGS19-Galphao binding, confirmation, biochemical, single point, multiplexed bead flow cytometry | bead-based flow cytometry RGS19-Galphao binding; actives lie on both sides | response (percent of control binding), % at 10 µM | hit rate 5% among 1,700 | shares compounds with RGS16-Gao HTS; in the data active means response below about 50% or above about 160%; inactive means in between;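 further: 100% = no compound control and 0% = blank background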
* = called active by the depositor; ? = inconclusive; . = not tested or not shown; [ ] = dose if it differs, or a comment. Unless noted, how the calls were made is not given here.

SMILES	RGS7-Gao reg	Biofilm kill mix	RGS8-Gao reg	RGS4-Gao reg	RGS16-Gao HTS	RGS-Gao	Biotin-avidin	RGS8-Gao confirm	RGS7-Gao single	RGS16-Gao conf	RGS4-Gao single	RGS19-Gao conf
S=C(Nc1ccc2nc(-c3ccccn3)c(-c3ccccn3)nc2c1)N1CCCCC1	99	2	100	100	101	.	.	.	.	.	.	.
O=C(NCc1nc(-c2ccc(C(F)(F)F)cc2)no1)Nc1cc(Cl)cc(Cl)c1	?	21	99	96	95	.	.	.	.	.	.	.
Cc1ccc(NC(=O)CSCC#N)cc1	91	.	93	90	93	.	.	.	.	.	.	.
O=[N+]([O-])c1ccc2nc(SCc3ccccc3Cl)sc2c1	97	.	99	93	95	.	.	.	.	.	.	.
CCOC(=O)C1CCN(S(=O)(=O)Cc2ccc(Cl)cc2)CC1	164*[activator]	.	.	170*[activator]	.	.	0	88	61*	78	77	61
N#Cc1ccc(C23CC4(C2)[C@H](CN(CC2CCCCC2)[C@@H]4c2ccccc2)C3c2ccc(Cl)nc2)cc1 (stereo partly specified)	?	16	104	101	102	.	.	.	.	.	.	.
COc1ccc(Cn2c(=O)n(Cc3ccco3)c(=N)c3c4c(sc32)COC(C)(C)C4)cc1	175*[activator]	.	101	115	117	115*	2	102	100	104	102	97
Cn1cc(S(=O)(=O)CC(=O)Nc2ccc3c(c2)OCO3)c2ccccc21	275*[activator]	7	98	367*[activator]	115	.	-1	100	103	104	102	87
O=S(=O)(c1ccc(F)cc1)N1CCN(c2ccccn2)CC1	99	5	99	96	96	.	.	.	.	.	.	.
COc1ccc(C(=O)C[n+]2ccc3c(c2)nc(-c2cc(OC)c(OC)cc2OC)n3C)cc1	68	.	61	75	18*	75*	1	102	105	102	101	98
O=c1c2cc(Cl)ccc2[nH]c(=S)n1Cc1cccs1	95	20	72	94	17*	94*	-2	98	92	98	95	84
COCc1cc(/C=N\NC(=O)Cc2ccc(OC)cc2)ccc1OC	98	7	70	92	21*	92*	-1	103	103	100	100	109
COc1ccccc1NS(=O)(=O)c1cc(Cl)ccc1OC	129	.	144*[activator]	125	218	125*	0	104	103	107	104	98
O=C(CSc1nnc2ccccn12)Nc1ccc2c(c1)OCCO2	97	12	100	100	99	.	.	.	.	.	.	.
COc1ccc(N/C=C/C(=O)c2ccc(Cl)cc2)cc1	125	2	60*	128	61	128*	-1	99	102	104	102	100
C/C=C(\C)C(=O)NCCN1C2=NC[C@H](Cc3ccccc3)N2C[C@H]1Cc1ccc(O)cc1	20*	10	24*	34*	19*	.	-2	103	104	99	99	112
O=C(COC(=O)CNC(=O)c1ccccc1F)Nc1cccnc1Cl	100	13	100	102	99	.	.	.	.	.	.	.
COc1cc(NC(=O)CS(=O)(=O)c2ccc(C)cc2)cc(OC)c1OC	101	.	100	102	101	.	.	.	.	.	.	.
CC(=O)Nc1ccccc1C(F)(F)F	?	13	48*	22*	30	.	1	106	113	105	108	96
O=C(N/N=C/c1cc([N+](=O)[O-])ccc1O)c1cc(-c2ccccc2)nc2ccccc12	42*	17	67	54	34	54*	0	99	97	98	101	92
O=C(O)/C=C/c1ccccc1Oc1ccccc1	154*[activator]	.	138	162*[activator]	184	.	0	98	96	98	96	97
CC1CN(C(NC(=O)c2ccccc2)C(Cl)(Cl)Cl)CC(C)O1 (stereo unspecified)	142	19	120	150*[activator]	104	.	-1	105	107	106	105	96
O=C(c1ccccc1)c1c2c(cc3sc4ccccc4[n+]13)-c1cccc3cccc-2c13	199*[activator]	25	115	141	93	141*	0	104	116	106	123	96
O=c1cc(C(F)(F)C(F)F)oc2ccccc12	.	.	.	.	.	.	1	97	96	97	98	107
CCc1ccc(/C=C2/C(=O)N(CC)C(=S)N2C)s1	199*[activator]	11	170*[activator]	198*[activator]	113	.	0	105	106	105	103	95
SMILES	RGS7-Gao reg	Biofilm kill mix	RGS8-Gao reg	RGS4-Gao reg	RGS16-Gao HTS	RGS-Gao	Biotin-avidin	RGS8-Gao confirm	RGS7-Gao single	RGS16-Gao conf	RGS4-Gao single	RGS19-Gao conf
O=C(C1CCC(C(=O)N2CCCCC2)CC1)N1CCCCC1 (stereo unspecified)	101	.	102	99	103	.	.	.	.	.	.	.
COc1ccc(-c2cnc(OC(C)(C)C)nc2OC(C)(C)C)cc1OC	104	.	104	102	106	.	.	.	.	.	.	.
Cc1cc(N2CCN(C)CC2)nc2ccc(NC(=S)N3CCC4(CC3)OCCO4)cc12	?	8	96	93	94	.	.	.	.	.	.	.
CNc1nc(-c2c[nH]c3ccccc23)cs1	151*[activator]	.	111	192*[activator]	202*[activator]	.	-2	98	101	97	101	105
O=C(NCCN1CCN(Cc2ccc([N+](=O)[O-])cc2)CC1)C(=O)Nc1ccccc1	97	.	100	97	99	.	.	.	.	.	.	.
O=C(CSc1nccc(=O)[nH]1)NCc1ccco1	?	1	100	98	97	.	.	.	.	.	.	.

Screening data: PubChem, several laboratories
